Assay outcomes (PubChem)
The sample as a whole holds a higher share of hits than the screen did.
IDH1 mut inh: inhibitors of IDH1 R132H reductase, primary screen, biochemical, plate reader, single point | diaphorase/resazurin fluorescence, 60 min | inhibition, % at 10 µM | 0.18% of 70,000 active | AID 624101, 2012; in the data active = inhibition above about 34%; inconclusive = no clear call, values can overlap the other calls; inactive = below about 11%
Target sequence (O75874 whole entry R132H): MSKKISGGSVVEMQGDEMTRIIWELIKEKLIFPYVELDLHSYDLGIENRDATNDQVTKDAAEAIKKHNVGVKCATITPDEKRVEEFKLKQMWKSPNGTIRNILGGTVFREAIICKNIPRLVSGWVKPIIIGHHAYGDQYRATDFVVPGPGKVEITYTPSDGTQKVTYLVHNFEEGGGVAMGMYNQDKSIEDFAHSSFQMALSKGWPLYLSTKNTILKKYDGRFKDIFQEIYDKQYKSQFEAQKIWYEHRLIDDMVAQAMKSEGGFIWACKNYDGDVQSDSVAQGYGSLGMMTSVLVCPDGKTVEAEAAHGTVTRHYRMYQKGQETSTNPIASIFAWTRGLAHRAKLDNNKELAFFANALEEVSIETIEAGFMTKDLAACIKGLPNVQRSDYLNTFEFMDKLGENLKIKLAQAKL
T cruzi growth-1: T. cruzi intracellular proliferation inhibitors, primary screen, cell-based, beta-gal Tulahuen parasites, NIH3T3 host, luminescence. inhibition, % at 8.34 µM. T. cruzi beta-gal in NIH3T3, GalScreen luminescence, 90 h. 5.9% of 77,000 active;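 active = mean inhibition above about 93%, with at least 55% of replicates each passing it, limit read from the data, passing the limit was not always enough; inconclusive = only one of those two conditions holds; inactive = neither condition holds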
GASC1 inh: inhibitors of GASC-1 (KDM4C) histone demethylase, primary screen, biochemical, single concentration HTS. AID 720574, 2013. inhibition, % at 12.5 µM. GST-KDM4C 2-372, H3K9me3 peptide, LANCE TR-FRET. 0.15% of 96,000 active. Lysine-specific demethylase 4C (Homo sapiens), Q9H3R0;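 active = mean replicate inhibition above about 25%, with at least 55% of replicates also reaching it, limit read from the data, passing the limit was not always enough; inconclusive = only one of those two conditions met; inactive = neither condition met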
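Material: GST-tagged GASC-1 (JMJD2C) catalytic fragment, aa 2-372 / Quantity: enzyme final amount 10 nM / Medium: HEPES buffer, pH 7.5, plus ascorbate / Doses: one test concentration per compound / Incubation: 30 min reaction, 60 min detection, RT / Measured by: LANCE TR-FRET / Read-out: inhibition from TR-FRET ratio decrease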
T cruzi growth-2: T. cruzi intracellular proliferation inhibitors, confirmation, cell-based, NIH3T3 host, beta-gal parasite, luminescence, cherry-pick. shares compounds with T cruzi growth-1. AID 651739, 2012. inhibition, % at 8.35 µM. T. cruzi beta-gal in NIH3T3, GalScreen luminescence, 90 h. 72% of 5,600 active;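 active = mean replicate inhibition above about 95% and at least 55% of replicates individually reaching it, limit read from the data; inconclusive = only one of the two criteria is met; inactive = neither criterion is met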
T cruzi growth-3: inhibitors of intracellular T. cruzi replication, confirmation, NIH3T3 host cells, beta-gal parasites, cherry-pick, set 2; shares compounds with T cruzi growth-1; T. cruzi beta-gal in NIH3T3, GalScreen luminescence, 90 h; inhibition, % at 2.09 µM; 21% of 5,600 active; AID 651740, 2012;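 active = mean inhibition above about 95%, with at least 55% of replicates also reaching it, limit read from the data; inconclusive = meets just one of the two conditions; inactive = meets neither condition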
NIH3T3 tox: cytotoxicity in mouse NIH/3T3 fibroblasts, confirmation, cytotoxicity control for T. cruzi proliferation inhibitor project, cell-based, cherry-pick, single point | shares compounds with T cruzi growth-1 | cytotoxicity (signal decrease), % at 8.35 µM | NIH/3T3 viability, CellTiter-Glo ATP luminescence, 90 h | 14% of 5,600 active;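 active = mean signal decrease across replicates above about 35% based on untreated-well scatter, with enough replicates individually passing, limit read from the data; inconclusive = no rule stated though some were filed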
3T3 cytotox 2: NIH/3T3 fibroblast cytotoxicity, confirmation, cytotoxicity control, cell-based, cherry-pick, single point, set 2; shares compounds with T cruzi growth-1; NIH/3T3 viability, CellTiter-Glo ATP luminescence, 90 h; inhibition, % at 24.9 µM; 56% of 5,600 active; AID 651744, 2012;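 active = mean loss of cell viability signal at or above a set limit, and enough replicates individually reaching it; inconclusive = meets only the mean limit or only the replicate share; inactive = meets neither condition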
Numbers stand for hits; - = inactive; ? = inconclusive; . = no result shown; ! = a repeat was not active.

SMILES	IDH1 mut inh	T cruzi growth-1	GASC1 inh	T cruzi growth-2	T cruzi growth-3	NIH3T3 tox	3T3 cytotox 2
O=C(CSc1nnc(-c2ccco2)n1-c1ccccc1)c1ccc2c(c1)OCCO2	-	.	.	.	.	.	.
COc1ccc(NC(=O)N(C)C[C@@H]2OCCCC[C@H](C)Oc3ccc(N(C)C)cc3C(=O)N([C@H](C)CO)C[C@H]2C)cc1	-	-	-	.	.	.	.
O=C(Nc1ccc(I)cc1C(=O)NCc1ccco1)c1ccco1	-	.	.	.	.	.	.
CN(C)CC(=O)Nc1ccc2c(c1)[C@@H]1C[C@H](CC(=O)N3CCc4ccccc4C3)O[C@H](CO)[C@@H]1O2	-	-	-	.	.	.	.
C[C@@H]1CCCCO[C@@H](CN(C)C(=O)Nc2ccc3c(c2)OCO3)[C@@H](C)CN([C@@H](C)CO)C(=O)c2cc(NC(=O)Cc3ccccc3)ccc2O1	.	-	-	.	.	.	.
C[C@@H]1CCCCO[C@@H](CN(C)C(=O)Nc2ccc3c(c2)OCO3)[C@H](C)CN([C@@H](C)CO)C(=O)c2cc(NC(=O)Nc3ccc(F)cc3)ccc2O1	-	-	-	.	.	.	.
C[C@H](CO)N1C[C@H](C)[C@@H](CN(C)S(C)(=O)=O)Oc2cc(C#CC3CCCC3)ccc2S1(=O)=O	-	123.3	-	102.1	-	-	65.9
C[C@@H]1CN([C@H](C)CO)S(=O)(=O)c2ccc(C3=CCCC3)cc2O[C@@H]1CN(C)Cc1ccccc1F	-	103	-	99	105	-	107
C/C=C/c1ccc2c(c1)O[C@@H](CN(C)C(=O)c1ccccc1)[C@H](C)CN([C@H](C)CO)S2(=O)=O	-	.	-	.	.	.	.
COCC#Cc1ccc([C@H]2[C@@H](CO)N3CCCCN(S(=O)(=O)c4ccc(OC)cc4)C[C@@H]23)cc1	.	?	-	100	-	-	34
C[C@@H]1CN([C@H](C)CO)C(=O)c2cc(C#Cc3ccccc3F)cnc2O[C@@H]1CN(C)S(=O)(=O)c1ccccc1F	-	106!	-	107	-	55	54
C[C@@H]1CCCCO[C@@H](CN(C)S(=O)(=O)c2ccccc2)[C@@H](C)CN([C@@H](C)CO)C(=O)c2cc(NS(=O)(=O)c3ccc(Cl)cc3)ccc2O1	.	117.5	-	101.0	-	-	-
C[C@@H]1CN([C@H](C)CO)C(=O)c2cc(NC(=O)Nc3cccc4ccccc34)ccc2O[C@H]1CN(C)Cc1ccc(Oc2ccccc2)cc1	-	112.5	-	107.3	-	-	-
CCCN1[C@@H]2c3ccc(-c4ccccc4)c(=O)n3C[C@@H]2[C@@H](CO)[C@@H]1C(=O)N[C@@H](C)c1ccccc1	.	-	-	.	.	.	.
C[C@@H]1CN([C@@H](C)CO)S(=O)(=O)c2ccc(C#CC3CC3)cc2O[C@@H]1CN(C)C(=O)C1CCC1	.	-	-	.	.	.	.
C[C@@H]1CCCCO[C@H](CN(C)Cc2ccccc2)[C@@H](C)CN([C@@H](C)CO)C(=O)c2cc(NS(=O)(=O)c3ccc(Cl)cc3)ccc2O1	.	106	-	95	-	-	104
COc1ccc2[nH]cc(CCNC(=O)Nc3ccc(Cl)c(Cl)c3)c2c1	-	.	.	.	.	.	.
CC1(C)[C@H]2CC=C(/C=N\NC(=O)c3ccccn3)[C@@H]1C2	-	.	.	.	.	.	.
C[C@@H]1CN([C@H](C)CO)C(=O)c2cccc(NC(=O)c3cnccn3)c2O[C@H]1CN(C)Cc1ccc(C(=O)Nc2ccccc2N)cc1	.	.	-	.	.	.	.
CCN1[C@@H]2c3ccc(-c4cccc(C(=O)N(C)C)c4)c(=O)n3C[C@@H]2[C@@H](CO)[C@@H]1C(=O)N(C)C	.	-	-	.	.	.	.
COC(=O)CCCCCCC(=O)N/N=C/c1ccc(N(C)CCO)cc1	-	.	.	.	.	.	.
Cc1ccc(S(=O)(=O)Nc2ccc3c(c2)C(=O)N([C@H](C)CO)C[C@@H](C)[C@H](CN(C)S(=O)(=O)c2c(C)noc2C)OCCCC[C@@H](C)O3)cc1	-	?	-	112	-	-	-
CCS(=O)(=O)N1CCCCN2[C@H](CO)[C@@H](c3ccc(C#Cc4ccccc4OC)cc3)[C@@H]2C1	.	-	-	.	.	.	.
COc1cccc(CNC(=O)c2cc3c(c(-c4cccc(-c5cccc(C#N)c5)c4)n2)[C@H](CCO)N([S@@](=O)C(C)(C)C)C3)c1	-	-	-	.	.	.	.
COc1c(O)c(C(=O)/C=C\c2ccccc2)c(OC)c(OC)c1OC	-	.	.	.	.	.	.
SMILES	IDH1 mut inh	T cruzi growth-1	GASC1 inh	T cruzi growth-2	T cruzi growth-3	NIH3T3 tox	3T3 cytotox 2
O=C(C[C@H]1CC[C@@H]2[C@H](COC[C@@H](O)CN2Cc2ccc3c(c2)OCO3)O1)Nc1ccc(-c2ccccc2)cc1	.	-	-	.	.	.	.
CN1c2ccc(-c3cccc(F)c3)cc2[C@@H]2[C@@H](CCN2C(=O)C2CCOCC2)[C@H]1CO	.	-	-	.	.	.	.
N#C[C@@H]1[C@H](c2ccc(C#CC3CCCC3)cc2)[C@@H](CO)N1S(=O)(=O)c1ccccc1	.	97.5	-	96.3	106.9	-	107.7
C/C=C/c1ccc2c(c1)O[C@@H](CN(C)C(=O)c1ccccc1)[C@@H](C)CN([C@H](C)CO)S2(=O)=O	-	.	-	.	.	.	.
COCC#Cc1ccc([C@H]2[C@H]3CN(S(=O)(=O)c4ccc(OC)cc4)CCCCN3[C@H]2CO)cc1	.	-	-	.	.	.	.
CC(=O)Nc1ccc(-c2nnc(SCC(=O)Nc3cc(Cl)cc(Cl)c3)n2C)cc1	-	.	.	.	.	.	.
C[C@@H]1CCCCO[C@H](CN(C)C(=O)NC2CCCCC2)[C@@H](C)CN([C@H](C)CO)C(=O)c2cc(NC(=O)Nc3cccc4ccccc34)ccc2O1	-	104	-	109	-	-	-
CCC(=O)N1CCCCN2[C@@H](CO)[C@H](c3ccc(-c4ccc(F)cc4)cc3)[C@@H]2C1	.	100.5	-	-	-	-	60.6
O=C(Nc1ccccc1)N1CCCCN2[C@H](CO)[C@H](c3ccc(C4=CCCCC4)cc3)[C@@H]2C1	.	?	-	115.3	-	-	93.6
C[C@@H]1CN([C@H](C)CO)S(=O)(=O)c2ccc(C#CCC3CCCC3)cc2O[C@H]1CN(C)C(=O)CN(C)C	-	-	-	.	.	.	.
CCCC#Cc1ccc2c(c1)O[C@@H](CN(C)Cc1ccccn1)[C@@H](C)CN([C@H](C)CO)S2(=O)=O	-	?	-	96	-	?	-
CCCOc1ccc2oc(=O)c3c(c2c1)CCCN3C(=O)CN(C)c1ccc(C)cc1	-	.	.	.	.	.	.
